The target in data set [1] is T1, Sodium- and chloride-dependent glycine transporter 1 (Rattus norvegicus) (UniProt P28572).
T1 sequence (whole entry): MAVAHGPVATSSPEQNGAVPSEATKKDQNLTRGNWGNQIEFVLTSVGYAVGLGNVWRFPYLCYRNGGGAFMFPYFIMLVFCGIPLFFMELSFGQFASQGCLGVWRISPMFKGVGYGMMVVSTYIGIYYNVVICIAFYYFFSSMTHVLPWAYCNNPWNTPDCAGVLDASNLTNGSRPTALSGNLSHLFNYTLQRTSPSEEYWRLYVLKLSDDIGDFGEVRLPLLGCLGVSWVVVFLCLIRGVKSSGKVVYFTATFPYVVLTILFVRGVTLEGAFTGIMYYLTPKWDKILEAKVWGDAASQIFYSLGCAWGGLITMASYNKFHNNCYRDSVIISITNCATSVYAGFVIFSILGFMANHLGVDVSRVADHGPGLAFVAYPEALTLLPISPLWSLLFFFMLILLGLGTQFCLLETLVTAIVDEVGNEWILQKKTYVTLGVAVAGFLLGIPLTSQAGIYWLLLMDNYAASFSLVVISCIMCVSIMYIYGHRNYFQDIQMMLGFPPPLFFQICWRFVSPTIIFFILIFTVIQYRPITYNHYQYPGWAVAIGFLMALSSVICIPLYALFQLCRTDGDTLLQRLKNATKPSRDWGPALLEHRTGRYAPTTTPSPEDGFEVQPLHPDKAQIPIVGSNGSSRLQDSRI
As to the kind of experiment: Binding affinity to GlyT1 in rat brain hippocampus at 0.03 to 0.04 nM preincubated for 20 mins in binding buffer before compound addition measured after 30 mins by autoradiography in presence of 0.01 mM GlyT2 inhibitor ORG25543 relative to control. It counts as tissue-based. Conditions: tested as the 125I-labelled form. In a few lines:
(§1)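 Rat brain sagittal sections (20 µm) preincubated 20 min at 25 °C in Tris-HCl buffer pH 7.5 (NaCl, KCl, MgCl2, CaCl2), then 30 min at 25 °C with [125I] tracer (100 kBq, 0.03–0.04 nM) plus competitor (10 µM; glycine 1 or 10 mM). Cold washes, imaging plate 3 days, ROI PSL minus background per mm². % control from ≥triplicate slices, three rats.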

Data set [2] relates to Mus musculus. Put plainly: In vivo binding affinity to GlyT1 in ddY mouse brain midbrain at 33.3 kBq, iv after 30 mins in presence of SSR504734 2 mg/kg, iv administered 15 mins prior to compound administration relative to control. Also noted: dose 2 mg/kg. It counts as functional, organism-based. Conditions: tested as the 125I-labelled form.
Data set [3] has as its target T1, Sodium- and chloride-dependent glycine transporter 1 (Rattus norvegicus). As to the kind of experiment: Binding affinity to GlyT1 in rat brain medullary region at 0.03 to 0.04 nM preincubated for 20 mins in binding buffer before compound addition measured after 30 mins by autoradiography in presence of 0.01 mM GlyT2 inhibitor ORG25543 relative to control. In kind it is tissue-based. The settings on record: tested as the 125I-labelled form. In a few lines: as §1

The subject of data set [4] is Mus musculus. As to the kind of experiment: In vivo binding affinity to GlyT1 in ddY mouse brain striatum at 33.3 kBq, iv after 30 mins in presence of SSR504734 2 mg/kg, iv administered 15 mins prior to compound administration relative to control. Conditions: tested as the 125I-labelled form. Also noted: dose 2 mg/kg. In kind it is functional, organism-based.
For data set [5], the system named is Mus musculus. As to the kind of experiment: In vivo binding affinity to GlyT1 in ddY mouse brain cerebellum at 33.3 kBq, iv after 60 mins in presence of SSR504734 2 mg/kg, iv administered 15 mins prior to compound administration relative to control. In kind it is functional, organism-based. Also noted: dose 2 mg/kg. The settings on record: tested as the 125I-labelled form. In a few lines:
(§2)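 Blocking study in male ddY mice (6 weeks, 30–35 g). The blocker (2 mg/kg in 30% DMSO/saline) was injected i.v. 15 min before about 33.3 kBq [125I]tracer i.v.; mice were killed at 30 or 60 min. Brains were divided into cortex, corpus callosum, hippocampus, thalamus, midbrain, medulla and cerebellum, weighed and gamma-counted as % dose/g. Values are mean ± SD, n = 5–6, compared to control by Kruskal–Wallis with Dunn's post-test.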

For data set [6], the target named is T1, Sodium- and chloride-dependent glycine transporter 1 (Rattus norvegicus). As to the kind of experiment: Binding affinity to GlyT1 in rat brain medullary region at 0.03 to 0.04 nM preincubated for 20 mins in binding buffer before compound addition measured after 30 mins by autoradiography in presence of 1 mM GlyT1 substrate glycine relative to control. In kind it is tissue-based. Conditions: tested as the 125I-labelled form. In a few lines: as §1

Data set [7] shares this target. As to the kind of experiment: Binding affinity to GlyT1 in rat brain cerebellum at 0.03 to 0.04 nM preincubated for 20 mins in binding buffer before compound addition measured after 30 mins by autoradiography in presence of 0.01 mM GlyT1 inhibitor HPCP relative to control. In kind it is tissue-based. The settings on record: tested as the 125I-labelled form. In a few lines: as §1

In data set [8] the test system is Mus musculus. As to the kind of experiment: In vivo binding affinity to GlyT1 in ddY mouse brain hippocampus at 33.3 kBq, iv after 30 mins in presence of nonradioactive compound 2 mg/kg, iv administered 15 mins prior to compound administration relative to control. It counts as functional, organism-based. Also noted: dose 2 mg/kg. The settings on record: tested as the 125I-labelled form. In a few lines:
as §2

For data set [9], the target named is T1, Sodium- and chloride-dependent glycine transporter 1 (Rattus norvegicus). Put plainly: Binding affinity to GlyT1 in rat brain cerebellar gray matter at 0.03 to 0.04 nM preincubated for 20 mins in binding buffer before compound addition measured after 30 mins by autoradiography relative to control. In kind it is tissue-based. The settings on record: tested as the 125I-labelled form.

Data set [10] relates to Mus musculus. Put plainly: In vivo binding affinity to GlyT1 in ddY mouse brain striatum at 33.3 kBq, iv after 30 mins in presence of nonradioactive compound 2 mg/kg, iv administered 15 mins prior to compound administration relative to control. It counts as functional, organism-based. Also noted: dose 2 mg/kg. Conditions: tested as the 125I-labelled form.
The test system of data set [11] is Heart. Put plainly: Drug uptake in ddY mouse heart at 11.1 kBq, iv after 5 min by gamma counting. In kind it is ADME, organism-based. The settings on record: in vivo. In a few lines:
(§3)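 Male ddY mice (6 weeks, 30–35 g) received about 11.1 kBq [125I]tracer in 0.1 mL i.v. via tail vein. Killed at set times, organs dissected and weighed, radioactivity gamma counted. Reported as % injected dose/g tissue, mean ± SD, n = 5–6.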

The test system of data set [12] is Mus musculus. As to the kind of experiment: In vivo binding affinity to GlyT1 in ddY mouse brain midbrain at 33.3 kBq, iv after 30 mins in presence of nonradioactive compound 2 mg/kg, iv administered 15 mins prior to compound administration relative to control. In kind it is functional.
For data set [13], the system named is Brain. As to the kind of experiment: Drug uptake in ddY mouse brain at 11.1 kBq, iv after 180 min by gamma counting. Conditions: in vivo, 3 h. In kind it is ADME, organism-based. In a few lines: as §3
A short description of data set [14]: Metabolic stability in ddY mouse brain assessed as compound remaining at 185 kBq after 30 mins by radio-TLC. It counts as ADME, tissue-based. The settings on record: read-out: Stability.
Data set [15] has as its system Liver. As to the kind of experiment: Drug uptake in ddY mouse liver at 11.1 kBq, iv after 5 min by gamma counting. It counts as ADME, organism-based. Conditions: in vivo. In a few lines:
(§4)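 Male ddY mice (6 weeks, 30–35 g) were given about 11.1 kBq of [125I]tracer in 0.1 mL i.v. via the tail vein. At each time point the animals were killed and organs dissected, weighed and gamma-counted. Uptake is expressed as % injected dose per gram of tissue, mean ± SD, n = 5–6.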

In data set [16] the test system is Pancreas. Put plainly: Drug uptake in ddY mouse pancreas at 11.1 kBq, iv after 30 min by gamma counting. Conditions: in vivo, 0.5 h. In kind it is ADME, organism-based. In a few lines: as §4
Data set [17] concerns Liver. As to the kind of experiment: Drug uptake in ddY mouse liver at 11.1 kBq, iv after 30 min by gamma counting. In kind it is ADME, organism-based. Conditions: in vivo, 0.5 h. In a few lines: as §4
For data set [18], the system named is Blood. Put plainly: Drug uptake in ddY mouse blood at 11.1 kBq, iv after 0.5 min by gamma counting. In kind it is ADME, organism-based. Conditions: in vivo. In a few lines: as §3
Data set [19] concerns Brain. Put plainly: Drug uptake in ddY mouse brain at 11.1 kBq, iv after 30 min by gamma counting. It counts as ADME, organism-based. Conditions: in vivo, 0.5 h. In a few lines:
as §3

Data set [20] deals with Mus musculus. As to the kind of experiment: In vivo binding affinity to GlyT1 in ddY mouse brain thalamus at 33.3 kBq, iv after 60 mins in presence of nonradioactive compound 2 mg/kg, iv administered 15 mins prior to compound administration relative to control. In kind it is functional.

Structures are written as SMILES. Calls of active or inactive are those of the source. No cut-off for these calls is given here.

As for `CN1CCCC[C@H]1[C@@H](NC(=O)c1cccc(C(F)(F)F)c1I)c1ccccc1`, the Activity in data set [1] came out at 105%; in data set [3], 91.4%; in data set [6], 104%; in data set [7], 23%. Also, the outcome in data set [2], in data set [4], in data set [5] and in data set [9] was inactive. For the same molecule, the outcome in [8] and in [10] was Active.

For `CN1CCCC[C@H]1[C@@H](NC(=O)c1cccc(C(F)(F)F)c1[125I])c1ccccc1`, the Drug uptake in data set [11] turned out to be 5.17 % ID/g; in data set [13] it was 0.73 % ID/g; in data set [15], 9.25 % ID/g; in data set [16] it was 12.02 % ID/g; in data set [17], 14.74 % ID/g; in data set [18], 1.35 % ID/g. In addition, in data set [19], the Drug uptake came to 2.17 % ID/g. Further, the Activity in data set [12] stood at 48%; in data set [20] it was 58%. Moreover, the remaining at 0.5 h in data set [14] was found to be 90%.

Values taken from ChEMBL document CHEMBL1938298, “Synthesis and characterization of [¹²⁵I]2-iodo N-[(S)-{(S)-1-methylpiperidin-2-yl}(phenyl)methyl]3-trifluoromethyl-benzamide as novel imaging probe for glycine transporter 1” (Bioorg Med Chem, 2011).
